Experimental data as given in PMC5715471 (ACS chemical neuroscience, 2017).
Read-outs that look alike come from different tables or passages of the source.

What was measured:
[1] = tested on: mouse spared nerve injury (SNI) model; assay: Mechanical sensitivity; format: in vivo; details: IV 100 mg/kg
Method in brief: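 Male C57Bl6/J SNI mice, hindpaw mechanical hypersensitivity confirmed 2 weeks post-surgery. Tail-vein IV injection in 100 μL sterile saline (DMSO stock diluted; vehicle DMSO-matched): test compound 10 mg/kg, gabapentin 100 mg/kg, or vehicle, n = 6 each. Blinded von Frey testing (modified up–down) at set time points. Mean ± SEM; two-way ANOVA with Bonferroni post hoc.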

σ2R/Tmem97 = molecular target: T1, σ2R/Tmem97 (Rattus norvegicus, UniProt Q5U3Y7); assay: Sigma 2 receptor competition binding with [3H]-ditolylguanidine; details: σ2R from rat PC12 cells
T1 sequence (Q5U3Y7 1-176): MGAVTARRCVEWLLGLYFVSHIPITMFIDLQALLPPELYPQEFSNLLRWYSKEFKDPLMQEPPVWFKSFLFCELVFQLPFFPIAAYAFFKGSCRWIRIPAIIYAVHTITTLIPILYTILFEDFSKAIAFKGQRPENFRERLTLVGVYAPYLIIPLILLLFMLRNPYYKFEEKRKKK

[2] = tested on: mouse spared nerve injury (SNI) model; assay: Mechanical sensitivity; format: in vivo; details: for time after IT injection at which efficacy was seen (onset) / time through which antipain effect persisted: IT 10 μg; for effect on SNI-induced mechanical hypersensitivity: single IT injection, 10 μg, vs vehicle
Method in brief: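 Male C57Bl6/J mice with SNI (peroneal and tibial sciatic branches cut, sural spared), confirmed hypersensitive 2 weeks post-surgery and screened 21–60 days after SNI. Single intrathecal 10 μg in 5 μL saline (DMSO <5%, vehicle DMSO-matched). Blinded hindpaw von Frey, modified up–down, at set times. n = 4–11. Mean ± SEM; two-way ANOVA with Bonferroni. Repeat injections ≥14 days apart.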

[3] = Blood brain barrier crossing; format: in vivo; details: no data or reference given
[4] = tested on: SK-N-SH neuroblastoma cells; details: cited from earlier work
[5] = in vivo; cited from earlier work

NCC1(CC(=O)O)CCCCC1 [Gabapentin, reference compound]
effect on SNI-induced mechanical hypersensitivity ([1]; 1 and 3 h after injection): completely reversed mechanical hypersensitivity | mechanical hypersensitivity state ([1]; 24 h after injection): fully mechanically hypersensitive again

Clc1ccc2c(c1)C1CC2CCCN1CC1CCCCC1 (racemic) [MFG-1046, (±)-9-Chloro-2-(cyclohexylmethyl)-1,2,3,4,5,6-hexahydro-1,6-methanobenzo[c]azocine]
affinity at σ2R/Tmem97 (in words) (σ2R/Tmem97): low nM range | time after IT injection at which efficacy was seen (onset) [2]: 24 h | time through which antipain effect persisted [2]: 72 h | effect on SNI-induced mechanical hypersensitivity [2]: significantly different from vehicle

CN1CCC2CC1c1cc(N3CCOCC3)ccc12 (racemic) [JWG-1014, (±)-2-Methyl-2,3,4,5-tetrahydro-1H-1,5-methanobenzo[c]-azepin-8-yl)morpholine]
time after IT injection at which efficacy was seen (onset) [2]: 48 h | time through which antipain effect persisted [2]: 120 h | effect on SNI-induced mechanical hypersensitivity [2]: significantly different from vehicle

Fc1ccc(-n2cc(CCCCN3CCC4(CC3)OCc3ccccc34)c3ccccc32)cc1 [Siramesine, reference compound]
effect on SNI-induced mechanical hypersensitivity [2]: small inhibitory effect on mechanical hypersensitivity that was significant at 24 and 48 h

FC(F)(F)c1ccc(-c2ccc3c(c2)C2CC3CCCN2C2CCCC2)cc1 (racemic) [DKR-1051, (±)-2-Cyclopentyl-9-(4-(trifluoromethyl)phenyl)-1,2,3,4,5,6-hexa-hydro-1,6-methanobenzo[c]azocine]
affinity at σ2R/Tmem97 (in words) (σ2R/Tmem97): high affinity | blood brain barrier crossing [3]: cross the blood brain barrier | time of peak relief of mechanical hypersensitivity after dosing ([2]; IT): 48 h | effect on SNI-induced mechanical hypersensitivity [2]: significant antimechanical hypersensitivity effects at either 24 or 48 h | effect on intracellular Ca2+ ([4]; SK-N-SH neuroblastoma cells): induces a rapid Ca^2+ transient

c1ccc(CCN2CCC3CC2c2ccccc23)cc1 (racemic) [JSS-1027, (±)-2-Phenethyl-2,3,4,5-tetrahydro-1H-1,5-methanobenzo[c]-azepine]
affinity at σ2R/Tmem97 (in words) (σ2R/Tmem97): low nM range | time after IT injection at which efficacy was seen (onset) [2]: 48 h | time through which antipain effect persisted [2]: 120 h | effect on SNI-induced mechanical hypersensitivity [2]: significantly different from vehicle

CN1CCN(c2ccc3c(c2)[C@H]2C[C@@H]3CCN2C(=O)OCc2ccccc2)CC1 [SAS-0132]
effect of co-administration on antinociceptive action of UKH-1114 ([2]; SAS-0132 10 μg IT given at the same time as UKH-1114 10 μg): completely blocked the effect seen with UKH-1114 given alone | effect of pretreatment on DKR-1051-induced Ca2+ transient ([4]; SK-N-SH neuroblastoma cells pretreated with SAS-0132): attenuated | blood brain barrier crossing [5]: cross the blood brain barrier
